Results as given in ChEMBL document CHEMBL1138555, “N-acylated and N,N'-diacylated imidazolidine-2-thione derivatives and N,N'-diacylated tetrahydropyrimidine-2(1H)-thione analogues: synthesis and antiproliferative activity” (Eur J Med Chem, 2009).

Experiments:
MT4 = assay: Antiproliferative activity against human MT4 cells assessed as reduction of growth by MTT assay; type: functional, cell-based
Outline: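 MT-4 lymphoblastoid T cells (ATCC) in RPMI 1640 with 10% FCS, penicillin/streptomycin, checked for mycoplasma. 1 × 10⁴ mock-infected cells per well with serial dilutions from a 100 mM DMSO stock. Incubated 4 days at 37 °C, viable cells counted by MTT. IC50 versus untreated controls by linear regression. Mean of three separate experiments.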

SNB-19 = assay: Growth inhibition of human SNB19 cells after 48 hrs by sulforhodamine B assay; type: functional; conditions: SNB-19, 48 h
Outline: (§1)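 NCI in vitro panel screen. Compounds tested at five 10-fold dilutions, 10^-4 to 10^-8 M. Cells in 96-well plates were exposed for the last 48 h of a 72 h incubation. Viability/growth was read by sulforhodamine B protein assay. GI50 is the concentration giving 50% growth inhibition. Values beyond the tested range are reported as greater or less than the maximum or minimum concentration.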

IGROV-1 = assay: Growth inhibition of human IGROV1 cells after 48 hrs by sulforhodamine B assay; type: functional; conditions: IGROV-1, 48 h
Outline: (§2)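 NCI screen panel. Five 10-fold concentrations from 10^-4 to 10^-8 M. Exposure for the last 48 h of a 72 h incubation. Growth estimated by sulforhodamine B protein assay. GI50 is the concentration giving 50% growth inhibition. Where that level was not reached or was exceeded, the value is given as above or below the highest or lowest concentration tested.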

BT-549 = assay: Growth inhibition of human BT549 cells after 48 hrs by sulforhodamine B assay; type: functional; conditions: BT-549, 48 h; outline: as §2
RXF 393 = assay: Growth inhibition of human RXF393 cells after 48 hrs by sulforhodamine B assay; type: functional; conditions: RXF 393, 48 h; outline: as §2
TK-10 = assay: Growth inhibition of human TK10 cells after 48 hrs by sulforhodamine B assay; type: functional; conditions: TK-10, 48 h; outline: as §1
SR = assay: Growth inhibition of human SR cells after 48 hrs by sulforhodamine B assay; type: functional; outline: as §1
HCT-116 = assay: Growth inhibition of human HCT116 cells after 48 hrs by sulforhodamine B assay; type: functional; conditions: HCT-116, 48 h; outline: as §2
UACC-257 = assay: Growth inhibition of human UACC257 cells after 48 hrs by sulforhodamine B assay; type: functional; conditions: UACC-257, 48 h; outline: as §1
SK-MEL-5 = assay: Growth inhibition of human SK-MEL-5 cells after 48 hrs by sulforhodamine B assay; type: functional; conditions: SK-MEL-5, 48 h; outline: as §2
OVCAR-3 = assay: Growth inhibition of human OVCAR-3 cells after 48 hrs by sulforhodamine B assay; type: functional; conditions: OVCAR-3, 48 h; outline: as §2
UACC-62 = assay: Growth inhibition of human UACC62 cells after 48 hrs by sulforhodamine B assay; type: functional; conditions: UACC-62, 48 h; outline: as §1
[1] = Growth inhibition of human […] cells after 48 hrs by sulforhodamine B assay; type: functional; outline: as §2
NCI-H322M = assay: Growth inhibition of human NCI-H322M cells after 48 hrs by sulforhodamine B assay; type: functional; outline: as §2
MOLT-4 = assay: Growth inhibition of human MOLT4 cells after 48 hrs by sulforhodamine B assay; type: functional; conditions: MOLT-4, 48 h; outline: as §2
M14 = assay: Growth inhibition of human M14 cells after 48 hrs by sulforhodamine B assay; type: functional; conditions: M14, 48 h; outline: as §2
NCI-H23 = assay: Growth inhibition of human NCI-H23 cells after 48 hrs by sulforhodamine B assay; type: functional; conditions: NCI-H23, 48 h; outline: as §2
LOX IMVI = assay: Growth inhibition of human LOXIMVI cells after 48 hrs by sulforhodamine B assay; type: functional; outline: as §2
ACHN = assay: Growth inhibition of human ACHN cells after 48 hrs by sulforhodamine B assay; type: functional; outline: as §2
MDA-MB-231 = assay: Growth inhibition of human MDA-MB-231 cells after 48 hrs by sulforhodamine B assay; type: functional; conditions: MDA-MB-231, 48 h; outline: as §2
SNB-75 = assay: Growth inhibition of human SNB75 cells after 48 hrs by sulforhodamine B assay; type: functional; conditions: SNB-75, 48 h; outline: as §1
A549 = assay: Growth inhibition of human A549 cells after 48 hrs by sulforhodamine B assay; type: functional; conditions: A549, 48 h; outline: as §2
OVCAR-8 = assay: Growth inhibition of human OVCAR8 cells after 48 hrs by sulforhodamine B assay; type: functional; conditions: OVCAR-8, 48 h; outline: as §2
Malme-3M = assay: Growth inhibition of human MALME-3M cells after 48 hrs by sulforhodamine B assay; type: functional; outline: as §2
HT-29 = assay: Growth inhibition of human HT-29 cells after 48 hrs by sulforhodamine B assay; type: functional; conditions: HT-29, 48 h; outline: as §2
SK-MEL-28 = assay: Growth inhibition of human SK-MEL-28 cells after 48 hrs by sulforhodamine B assay; type: functional; conditions: SK-MEL-28, 48 h; outline: as §2
SW-620 = assay: Growth inhibition of human SW620 cells after 48 hrs by sulforhodamine B assay; type: functional; conditions: SW-620, 48 h; outline: as §1
HL-60(TB) = assay: Growth inhibition of human HL-60(TB) cells after 48 hrs by sulforhodamine B assay; type: functional; conditions: HL-60, 48 h
Outline: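 NCI 60-cell-line screen protocol: cells exposed to compound at five 10-fold dilutions from 10^-4 to 10^-8 M for the last 48 h of a 72 h incubation. Sulforhodamine B protein assay estimated viability/growth. GI50 (50% growth inhibition) derived; where not reached or exceeded, reported as greater or less than the highest or lowest concentration tested.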

HOP-62 = assay: Growth inhibition of human HOP62 cells after 48 hrs by sulforhodamine B assay; type: functional; conditions: HOP-62, 48 h; outline: as §2
U-251 = assay: Growth inhibition of human U251 cells after 48 hrs by sulforhodamine B assay; type: functional; conditions: U-251, 48 h; outline: as §1
NCI/ADR-RES = assay: Growth inhibition of human NCI/ADR-RES cells after 48 hrs by sulforhodamine B assay; type: functional; outline: as §2
CAKI-1 = assay: Growth inhibition of human Caki1 cells after 48 hrs by sulforhodamine B assay; type: functional; conditions: CAKI-1, 48 h; outline: as §2
NCI-H460 = assay: Growth inhibition of human NCI-H460 cells after 48 hrs by sulforhodamine B assay; type: functional; conditions: NCI-H460, 48 h; outline: as §2
SN12C = assay: Growth inhibition of human SN12C cells after 48 hrs by sulforhodamine B assay; type: functional; outline: as §1
OVCAR-4 = assay: Growth inhibition of human OVCAR4 cells after 48 hrs by sulforhodamine B assay; type: functional; conditions: OVCAR-4, 48 h; outline: as §2
KM12 = assay: Growth inhibition of human KM12 cells after 48 hrs by sulforhodamine B assay; type: functional; conditions: KM12, 48 h; outline: as §2
SK-MEL-2 = assay: Growth inhibition of human SK-MEL-2 cells after 48 hrs by sulforhodamine B assay; type: functional; conditions: SK-MEL-2, 48 h; outline: as §2
PC-3 = assay: Growth inhibition of human PC3 cells after 48 hrs by sulforhodamine B assay; type: functional; conditions: PC-3, 48 h; outline: as §2
UO-31 = assay: Growth inhibition of human UO31 cells after 48 hrs by sulforhodamine B assay; type: functional; conditions: UO-31, 48 h; outline: as §1
DU-145 = assay: Growth inhibition of human DU145 cells after 48 hrs by sulforhodamine B assay; type: functional; conditions: DU-145, 48 h; outline: as §2
SK-OV-3 = assay: Growth inhibition of human SKOV3 cells after 48 hrs by sulforhodamine B assay; type: functional; conditions: SK-OV-3, 48 h; outline: as §2
786-0 = assay: Growth inhibition of human 786-0 cells after 48 hrs by sulforhodamine B assay; type: functional; conditions: 786-0, 48 h; outline: as §2
SF-295 = assay: Growth inhibition of human SF295 cells after 48 hrs by sulforhodamine B assay; type: functional; conditions: SF-295, 48 h; outline: as §2
EKVX = assay: Growth inhibition of human EKVX cells after 48 hrs by sulforhodamine B assay; type: functional; outline: as §2
HCT-15 = assay: Growth inhibition of human HCT15 cells after 48 hrs by sulforhodamine B assay; type: functional; conditions: HCT-15, 48 h; outline: as §2
COLO 205 = assay: Growth inhibition of human COLO205 cells after 48 hrs by sulforhodamine B assay; type: functional; conditions: COLO 205, 48 h; outline: as §2
HOP-92 = assay: Growth inhibition of human HOP92 cells after 48 hrs by sulforhodamine B assay; type: functional; conditions: HOP-92, 48 h; outline: as §2
MDA-MB-435 = assay: Growth inhibition of human MDA-MB-435 cells after 48 hrs by sulforhodamine B assay; type: functional; conditions: MDA-MB-435, 48 h; outline: as §2
K562 = assay: Growth inhibition of human K562 cells after 48 hrs by sulforhodamine B assay; type: functional; conditions: K562, 48 h; outline: as §2

CC(C)(C)C(=O)/C(C#N)=C/N1CCN(C(=O)c2ccco2)C1=S
IC50 (MT4): 14 µM

O=C(c1ccccc1)N1CCN(C(=O)c2ccccc2)C1=S
IC50 (MT4): 94 µM

O=C(c1ccc(Cl)cc1)N1CCCN(C(=O)c2ccc(Cl)cc2)C1=S
IC50 (MT4): 38 µM

O=C(c1ccc(Cl)cc1)N1CCN(C(=O)c2ccc(Cl)cc2)C1=S
IC50 (MT4): 9.9 µM

COc1cc(C(=O)N2CCCN(C(=O)c3cc(OC)c(OC)c(OC)c3)C2=S)cc(OC)c1OC
IC50 (MT4): > 100 µM

O=C(c1cccc([N+](=O)[O-])c1)N1CCN(C(=O)c2cccc([N+](=O)[O-])c2)C1=S
IC50 (MT4): > 100 µM

O=C(C(=CN1CCN(C(=O)c2ccco2)C1=S)C(=O)c1ccccc1)c1ccccc1
GI50 (SNB-19): 29.2 µM
GI50 (IGROV-1): 5.6 µM
GI50 (BT-549): 10 µM
GI50 (RXF 393): 5.8 µM
GI50 (TK-10): 6.9 µM
GI50 (SR): 1.3 µM
GI50 (HCT-116): 7.9 µM
GI50 (UACC-257): 11.7 µM
GI50 (SK-MEL-5): 10.9 µM
GI50 (OVCAR-3): 7.3 µM
GI50 (UACC-62): 6.9 µM
GI50 [1]: 8.4 µM
GI50 (NCI-H322M): 2.2 µM
GI50 (MOLT-4): 15.2 µM
GI50 (M14): 7 µM
GI50 (NCI-H23): 7 µM
GI50 (LOX IMVI): 1.2 µM
GI50 (ACHN): 5.8 µM
GI50 (MDA-MB-231): 7.4 µM
GI50 (SNB-75): 27.4 µM
GI50 (A549): 11.3 µM
GI50 (OVCAR-8): 16.2 µM
GI50 (Malme-3M): 3.1 µM
GI50 (HT-29): 16.9 µM
GI50 (SK-MEL-28): 17.8 µM
GI50 (SW-620): 8.7 µM
GI50 (HL-60(TB)): 9.9 µM
GI50 (HOP-62): 15.9 µM
GI50 (U-251): 2.7 µM
GI50 (NCI/ADR-RES): 9.2 µM
GI50 (CAKI-1): 7 µM
IC50 (MT4): 7 µM
GI50 (NCI-H460): 2.4 µM
GI50 (SN12C): 6.1 µM
GI50 (OVCAR-4): 16.1 µM
GI50 (KM12): 2.3 µM
GI50 (SK-MEL-2): 12.1 µM
GI50 (PC-3): 23.6 µM
GI50 (UO-31): 8.7 µM
GI50 (DU-145): 12.4 µM
GI50 (SK-OV-3): 41.8 µM
GI50 (786-0): 8.2 µM
GI50 (SF-295): 11.1 µM
GI50 (EKVX): 8.1 µM
GI50 (HCT-15): 2.6 µM
GI50 (COLO 205): 20 µM
GI50 (HOP-92): 27 µM
GI50 (MDA-MB-435): 7.2 µM
GI50 (K562): 3.2 µM

CC(=O)N1CCN(C(C)=O)C1=S
IC50 (MT4): > 100 µM

Cc1ccc(C(=O)N2CCN(C=O)C2=S)cc1
IC50 (MT4): 31 µM

O=C(c1ccco1)N1CCCN(C(=O)c2ccco2)C1=S
IC50 (MT4): 36 µM

O=C(c1cccc2ccccc12)N1CCN(C(=O)c2cccc3ccccc23)C1=S
IC50 (MT4): 13 µM

O=CN1CCN(C(=O)/C=C/c2ccccc2)C1=S
IC50 (MT4): > 100 µM

O=C(c1cccc(Cl)c1)N1CCN(C(=O)c2cccc(Cl)c2)C1=S
IC50 (MT4): 35 µM

CC(=O)N1CCN(C=O)C1=S
IC50 (MT4): > 100 µM

Cc1ccc(C(=O)N2CCN(C(=O)c3ccc(C)cc3)C2=S)cc1
IC50 (MT4): 35 µM

O=CN1CCN(C(=O)c2ccccc2)C1=S
IC50 (MT4): 12 µM

O=C(c1ccc(Cl)c(Cl)c1)N1CCCN(C(=O)c2ccc(Cl)c(Cl)c2)C1=S
IC50 (MT4): 72 µM
